According to ChEMBL document CHEMBL1136477, “beta-alanine dipeptides as MC4R agonists” (Bioorg Med Chem Lett, 2003):

Experiments:
[1] = target: T1, Melanocortin receptor 4 (Homo sapiens, UniProt P32245); assay: Binding activity was measured using membranes of Hi5 cells expressing the human MC4R receptors; format: cell membranes, BTI-TN-5B1-4
[2] = target: T1, Melanocortin receptor 4; assay: Stimulation of adenylate cyclase in HEK293 cells expressing the human MC4R receptor was determined by measuring cAMP accumulation using the RPA559 SPA assay; format: functional, cell-based
Method in brief: (§1)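 HEK293 cells stably expressing human MC4R (MEM, G418, 10% heat-inactivated FBS) seeded 5×10^4 cells/well overnight. Then 10 min at 37 °C with 0.1 mM IBMX and increasing compound (1% DMSO final). After lysis, cAMP read by SPA kit. EC50 by non-linear regression. Intrinsic activity is % of NDP-a-MSH maximum. Run twice or three times in duplicate.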

[3] = Intrinsic activity was expressed as percent of maximal activity achieved by NDP-alpha-MSH.; format: functional; method in brief: as §1

T1 sequence (P32245 whole entry): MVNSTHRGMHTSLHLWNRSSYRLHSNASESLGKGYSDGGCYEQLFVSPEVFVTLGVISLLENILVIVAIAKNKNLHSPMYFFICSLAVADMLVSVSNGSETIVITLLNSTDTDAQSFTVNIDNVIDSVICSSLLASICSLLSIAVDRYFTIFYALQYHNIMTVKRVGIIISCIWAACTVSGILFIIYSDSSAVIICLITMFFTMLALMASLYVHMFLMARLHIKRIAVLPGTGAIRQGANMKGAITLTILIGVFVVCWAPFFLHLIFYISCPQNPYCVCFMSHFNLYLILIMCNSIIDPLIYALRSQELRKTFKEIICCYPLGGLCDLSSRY

| Structure (SMILES) | IC50 [1] | EC50 [2] | Max stimulation [3] |
| --- | --- | --- | --- |
| O=C(CCNC(=O)c1ccccc1)N[C@H](Cc1ccc(Cl)cc1)C(=O)N1CCC(Cn2cncn2)(C2CCCCC2)CC1 | 90 nM | – | – |
| CC(C)(N)CC(=O)N[C@H](Cc1ccc(Cl)cc1)C(=O)N1CCC(Cn2cncn2)(C2CCCCC2)CC1 | 18 nM | – | – |
| O=C(CCN1CCCCC1)NCCC(=O)N[C@H](Cc1ccc(Cl)cc1)C(=O)N1CCC(Cn2cncn2)(C2CCCCC2)CC1 | 12 nM | – | – |
| O=C(CCN(Cc1ccccc1)Cc1ccccc1)N[C@H](Cc1ccc(Cl)cc1)C(=O)N1CCC(Cn2cncn2)(C2CCCCC2)CC1 | 110 nM | – | – |
| O=C(CCNCc1ccccc1)N[C@H](Cc1ccc(Cl)cc1)C(=O)N1CCC(Cn2cncn2)(C2CCCCC2)CC1 | 14 nM | – | – |
| O=C(C[C@@H]1CCCN1)N[C@H](Cc1ccc(Cl)cc1)C(=O)N1CCC(Cn2cncn2)(C2CCCCC2)CC1 | 22 nM | – | – |
| O=C(N[C@H](Cc1ccc(Cl)cc1)C(=O)N1CCC(Cn2cncn2)(C2CCCCC2)CC1)[C@@H]1CCCNC1 | 12 nM | – | – |
| CC(C)(CN)C(=O)N[C@H](Cc1ccc(Cl)cc1)C(=O)N1CCC(Cn2cncn2)(C2CCCCC2)CC1 | 30 nM | – | – |
| O=C(N[C@H](Cc1ccc(Cl)cc1)C(=O)N1CCC(Cn2cncn2)(C2CCCCC2)CC1)[C@H]1CCCNC1 | 9 nM | – | – |
| O=C(CCNC(=O)[C@@H]1CCCNC1)N[C@H](Cc1ccc(Cl)cc1)C(=O)N1CCC(Cn2cncn2)(C2CCCCC2)CC1 | 25 nM | – | – |
| O=C(N[C@H](Cc1ccc(Cl)cc1)C(=O)N1CCC(Cn2cncn2)(C2CCCCC2)CC1)C1CNC1 | 16 nM | – | – |
| O=C(N[C@H](Cc1ccc(Cl)cc1)C(=O)N1CCC(Cn2cncn2)(C2CCCCC2)CC1)[C@H]1Cc2ccccc2CN1 | – | – | 99% |
| O=C(CCNC(=O)[C@H]1CCCNC1)N[C@H](Cc1ccc(Cl)cc1)C(=O)N1CCC(Cn2cncn2)(C2CCCCC2)CC1 | 22 nM | – | – |

Now from value to compound, other results behind:

| IC50 [1] | EC50 [2] | Structure (SMILES) | Max stimulation [3] |
| --- | --- | --- | --- |
| 10 nM | 40 nM | CN(C)CCC(=O)N[C@H](Cc1ccc(Cl)cc1)C(=O)N1CCC(Cn2cncn2)(C2CCCCC2)CC1 | 98% |
| 12 nM | – | CC(=O)NCCC(=O)N[C@H](Cc1ccc(Cl)cc1)C(=O)N1CCC(Cn2cncn2)(C2CCCCC2)CC1 | – |
| 21 nM | – | COCC(=O)NCCC(=O)N[C@H](Cc1ccc(Cl)cc1)C(=O)N1CCC(Cn2cncn2)(C2CCCCC2)CC1 | – |
| 180 nM | – | O=C(CCNC(=O)C(F)(F)F)N[C@H](Cc1ccc(Cl)cc1)C(=O)N1CCC(Cn2cncn2)(C2CCCCC2)CC1 | – |
| 16 nM | 170 nM | NCCC(=O)N[C@H](Cc1ccc(Cl)cc1)C(=O)N1CCC(Cn2cncn2)(C2CCCCC2)CC1 | 92% |
| 11 nM | – | CN(C)CCC(=O)NCCC(=O)N[C@H](Cc1ccc(Cl)cc1)C(=O)N1CCC(Cn2cncn2)(C2CCCCC2)CC1 | – |
| 10 nM | 70 nM | CNCCC(=O)N[C@H](Cc1ccc(Cl)cc1)C(=O)N1CCC(Cn2cncn2)(C2CCCCC2)CC1 | 98% |
